PMC5725227 (Pharmaceutical research, 2014)

How the values were obtained:
[1] = tested on: A549 cells; assay: In-vitro cytotoxicity, crystal violet dye assay; format: cell-based, human
[2] = Plasma pharmacokinetics after i.v. administration; format: in vivo, BALB/c mice; settings: DIM-P, 5.0 mg/kg equivalent of DIM-P
Outline: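 BALB/c mice, randomized (n = 6 per group) and fasted overnight, received a single i.v. dose (DIM-P equivalent 5.0 mg/kg). Plasma was deproteinized with acetonitrile and spun 15 min at 10,000 g. Analysis was C18 HPLC with acetonitrile:water 90:10 at 1.0 mL/min, UV 242 nm. Parameters were derived non-compartmentally.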

| Cl [2] | Cmax [2] | K10-HL [2] | MRT [2] | Vss [2] | AUC0–24 ([2]; non-compartment analysis) | Compound | IC50 ([1]; Homo sapiens, A549, 72 h) | IC50 ([1]; A549 cells, 72 h) |
| --- | --- | --- | --- | --- | --- | --- | --- | --- |
|  |  |  |  |  |  | CC(=O)O[C@@]12CO[C@@H]1C[C@H](O)[C@@]1(C)C(=O)[C@H](O)C3=C(C)[C@@H](OC(=O)[C@H](O)[C@@H](NC(=O)OC(C)(C)C)c4ccccc4)C[C@@](O)([C@@H](OC(=O)c4ccccc4)[C@H]21)C3(C)C [Doc, Docetaxel, reference compound] | 0.02 ± 0.01 µM |  |
| 0.629 ± 0.173 mL/min/kg | 216.25 ± 23.59 µg/mL | 2.98 ± 0.65 hr^−1 | 2.79 ± 1.02 h | 0.18598 ± 0.02989 L/kg | 124.22 ± 13.65 µg·h/mL | c1ccc(-c2ccc(C(c3c[nH]c4ccccc34)c3c[nH]c4ccccc34)cc2)cc1 [DIM-P, DIM-C-pPhC6H5] |  | 6.8 ± 0.7 µM |
